Shown are actives, neighbours in structure and some others; about 1.7% of the full set was active somewhere.
CAL PDZ FP-1 – human CAL PDZ-peptide interaction inhibition. 0.02% of 330,000 active. inhibition, % at 20 µM. AID 504414. purified CAL PDZ, TMR-peptide fluorescence polarization, 1 h;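 active = highest replicate inhibition of at least 40%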;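 note: plate controls were DMSO neutral control wells for no effect and unlabeled competitor peptide control wells for full effect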
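Assay system – tagged CAL PDZ protein CerCALP, purified · Timing – 1 h at RT · Compound – single point, 20 µM · Measured by – fluorescence polarization from S- and P-plane intensities, G-factor corrected · Evaluation – inhibition from polarization loss · Probe or stimulus – TMR reporter peptide T*-PRC34 · Buffer or medium – pH 7.4 phosphate-saline buffer, reducing agent, detergent, IgG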
CAL PDZ FP-2 – CAL PDZ (human) peptide binding inhibition; inhibition, % at 24.9 µM; 0.92% of 300,000 active; purified CAL PDZ, TMR-peptide fluorescence polarization, 1 h; Q9HD26; AID 602252;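 active = mean inhibition of at least 30% with at least half of replicates also reaching 30%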;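 note: 0% = DMSO neutral control and 100% = excess unlabeled competitor peptide PRC23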
Rce1 inh – yeast Ras-converting enzyme inhibition; yeast membranes, quenched prenylated peptide cleavage fluorescence; AID 2563; 0.27% of 290,000 active; calls only; Q03530;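 active = fall in fluorescence gain of 50% or more versus controls, with final raw signal at or below 3038400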;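 note: plate controls were neutral control wells for no effect and wells lacking membranes for full effect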
Target sequence (Q03530 whole entry, looked up): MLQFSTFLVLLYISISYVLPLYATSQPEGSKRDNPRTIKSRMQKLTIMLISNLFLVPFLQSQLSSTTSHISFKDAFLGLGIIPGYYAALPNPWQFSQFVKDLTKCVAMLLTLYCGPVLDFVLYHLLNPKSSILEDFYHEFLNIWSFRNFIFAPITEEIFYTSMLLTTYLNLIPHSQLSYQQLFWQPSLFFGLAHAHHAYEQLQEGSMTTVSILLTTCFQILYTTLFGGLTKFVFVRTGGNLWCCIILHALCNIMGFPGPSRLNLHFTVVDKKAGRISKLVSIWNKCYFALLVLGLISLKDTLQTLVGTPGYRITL
ARNT-TACC3 inh – disruptors of human ARNT/TACC3 interaction; 0.66% of 390,000 active; Q9Y6A5; inhibition, % at 9.99 µM; AlphaScreen His-ARNT PAS-B/GST-TACC3 binding, luminescence; TACC3 fragment carries E629A point mutation;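 active = mean inhibition of replicates at least 50% and at least half of replicates each reaching 50%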;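 note: 0% = complete ARNT plus TACC3 wells and 100% = ARNT alone without TACC3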
AI-2 QS modul – Vibrio harveyi AI-2 quorum sensing modulation; 0.4% of 300,000 active; activity change, % at 7.5 µM; Vibrio harveyi JMH597 AI-2 luminescence/OD600 ratio, 9 h; hits give low values; strain lacks LuxN and CqsS sensors; 0 = neutral-control median; AID 2094; in the data active = activity change below about -75%, passing the limit was not always enough;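 note: luminescence divided by OD600 gain over 9 h not by final OD600 alone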
Starred values were filed as active, the others as inactive; i = inactive; · = no result shown; + = active, no number; ! = not active in a repeat.

SMILES	CAL PDZ FP-1	CAL PDZ FP-2	Rce1 inh	ARNT-TACC3 inh	AI-2 QS modul
Cc1cccn2c(=O)c(C=O)c(N3CCC4(CC3)OCCO4)nc12	·	·	i	·	7
CCSCCOC(=O)C1=C(C)NC(=O)NC1c1ccccc1 (centres undefined)	-1	·	+	-7	7
Cc1cccc(NC(=O)CSc2ccc(-c3cccnc3)nn2)c1	-3	9	i	4	15
O=C(NC1=C(Nc2ccc(Cl)cc2)C(=O)c2ccccc2C1=O)c1ccccc1	1	-1	i	51*	11
CCC(C(=O)OCn1nnc2ccccc2c1=O)c1ccccc1 (centres undefined)	-1	54*	i	-1	9
CN(NC(=O)c1ccccc1F)c1ccc([N+](=O)[O-])cn1	-1	55*	i	-2	29
COC(=O)C1=CNC=C(C(=O)OC)C1c1cccc2ccccc12	-1	-3	+	-8	-2
CC1=Nc2cc(C(=O)O)ccc2Sc2c(C)ccc(C)c21	-1	-1	i	·	9
O=C(c1ccccc1)C1CCN(C(=O)C2CCC(=O)N(Cc3ccccc3F)C2)CC1 (centres undefined)	0	-5	i	-11	11
O=C(Nc1cccc2ncccc12)c1cccc(F)c1	0	-22	i	-71	7
CC(=O)N(C)c1ccc(NC(=S)NCC(C)C)cc1	-5	4	i	1	21
CC(=NNc1nc2ccccc2s1)c1ccncn1	1	-3	·	70*	·
O=[N+]([O-])c1ccc(NC(c2ccccc2)c2ccc3cccnc3c2O)cc1 (centres undefined)	2	91*	·	-9	·
c1ccc(-c2nc3ccccn3c2NC2CCCC2)nc1	0	0	i	64*	67
O=C(NCCCn1ccnc1)/C(=C/c1ccco1)NC(=O)c1ccccc1	-1	-3	i	7	0
COc1cccc(/C=N/NC(=S)Nc2cccc(S(=O)(=O)N(C)C)c2)c1	-2	-2	i	13	17
Cc1cccc(C(=O)NC2CCN(S(=O)(=O)c3cccc(F)c3)CC2)c1	-6	1	·	-1	·
COc1ccc(-c2c(-c3ccsc3)oc3ccc(N4CCOCC4)cc23)cn1	1	1	+	-7	38
O=C(O[C@@H]1Cc2c(O)cc(O)cc2O[C@@H]1c1cc(O)c(O)c(O)c1)c1cc(O)c(O)c(O)c1	·	·	i	·	35
CC(C)NC(=O)Nc1ccc2c(c1)C(=O)N([C@H](C)CO)C[C@@H](C)[C@H](CN(C)C)OCCCC[C@@H](C)O2	·	·	·	-7	·
COc1cc(SC)ccc1C(=O)Nc1ccncc1	-2	31*	i	-6	0
C=CCn1c(SCC(=O)/C(C#N)=C(\C)N)nc2sc(CC)cc2c1=O	0	40*!	·	0	22
Cc1oc(CC(C)C)cc1C(=O)Nc1cccc2ccccc12	0	-2	i	-3	24
[O-][n+]1cccc2c(Br)cc(Br)c(O)c21	-1	-1	·	·	-197*
COc1ccccc1CC(=O)Nc1ccc2c(C)cc(=O)oc2c1	1	-6	+	-1	9
SMILES	CAL PDZ FP-1	CAL PDZ FP-2	Rce1 inh	ARNT-TACC3 inh	AI-2 QS modul
COc1ccc(-c2c[n+]3c4n2CCCCC4=C(c2ccc(Br)cc2)C3)cc1	-1	·	+	17	7
CCC(=O)Nc1ccc2c(c1)C(=O)N(C)[C@@H]1CC[C@H](CC(=O)NCCN3CCCCC3)O[C@@H]1CO2	·	·	·	-5	·
COC(=O)c1cccc(NC(=O)CN2CCOCC2)c1	-1	-6	i	-13	18
CC(C)CN1C(=O)c2ccc(NC(=O)Cc3ccccc3)cc2C1=O	0	74*	i	-2	22
CCN1/C(=C/C(C)=C/c2sc3ccccc3[n+]2CC)Sc2ccccc21	-14	-126	i	37	-170*
O=C1CN(C(=O)c2ccccc2[N+](=O)[O-])C(c2ccccc2)c2cc(Br)ccc2N1 (centres undefined)	0	·	i	2	5
O=C(NNC(=O)c1ccccc1O)c1ccc(-c2ccc([N+](=O)[O-])cc2)o1	-2	2	i	0	24

Bioassay records (PubChem)
